High-throughput results: PubChem BioAssay, several laboratories
HSF1 inhib – HSF1 inhibition | NIH3T3-HGL HSE-luciferase, MG132-induced, luminescence 8 h; active compounds read low | activity change, negative = inhibition, % at 7.5 µM (by protocol) | 300,000 tested, 0.77% active;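 active = more than half of replicate wells show activity change below -50%, luminescence cut by over half; inconclusive = some wells, but at most half, below -50%; inactive = no replicate well below -50%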;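 also: luciferase reports HSF-1 transcriptional activity via heat shock element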
CHT block – inhibitors of human choline transporter CHT | 310,000 tested, 0.86% active | Q9GZV3 | CHT-expressing cells, membrane potential dye, choline response; active compounds read low | B-score at 10 µM;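 active = B-score over 3 SD under the library average, and starting fluorescence ratio not unusually high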;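 also: choline stimulus applied at its EC90 after an EC20 pre-addition; B-score computed on integrated fluorescence ratio after choline addition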
HSF1 activator – increases HSF-1 driven luciferase reporter signal; 300,000 tested, 1.7% active; activation, % at 9 µM; NIH3T3-HGL HSF-1 luciferase reporter, MG132, 8 h; 100% = twice DMSO control signal; AID 504408;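 active = mean replicate activation of at least 50% with a set share of replicates each reaching 50%; inconclusive = only one of those two conditions met; inactive = mean below 50% and too few replicates reaching it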
Lipid droplet – modulators of hepatic lipid droplet formation. AID 1656. 240,000 tested, 0.4% active. AML12 mouse hepatocytes, oleate lipid droplets, BODIPY imaging. inhibition, % at 6.5 µM;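 active = lipid droplet intensity inhibited by at least 50%, with more than 500 cells counted; inconclusive = wells with under 300 cells, treated as cytotoxic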
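Assay system: AML12 mouse liver cells | Compound: 6.5 µM single-point dosing | Schedule: Overnight exposure | Technique: Fluorescence imaging, 20x objective, two fields per well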
PHOSPHO1 inh – blocks human PHOSPHO1 phosphatase activity; recombinant PHOSPHO1, absorbance phosphatase assay; 290,000 tested, 1.1% active; inhibition, % at 13.3 µM; Q8TCT1; in the data active = inhibition above about 60%
Target sequence (Q8TCT1 whole entry, looked up): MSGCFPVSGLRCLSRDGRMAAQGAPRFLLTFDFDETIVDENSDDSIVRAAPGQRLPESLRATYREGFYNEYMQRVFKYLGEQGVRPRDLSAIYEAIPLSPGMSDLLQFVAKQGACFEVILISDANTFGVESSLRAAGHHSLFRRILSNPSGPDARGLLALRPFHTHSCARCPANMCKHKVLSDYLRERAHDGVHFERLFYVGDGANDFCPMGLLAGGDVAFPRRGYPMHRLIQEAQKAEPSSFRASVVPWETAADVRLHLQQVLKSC
CHT allo act – human CHT allosteric activation | AID 488977 | B-score at 10 µM | CHT-expressing cells, membrane potential dye, choline EC20; active compounds read high; LV-AA mutant CHT in HEK293 cells | 310,000 tested, 0.49% active | Q9GZV3;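 active = initial fluorescence not abnormally high and integrated response B-score, plate-corrected, over 3 SD above library mean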
Hep lipid conf – confirmation of inhibitors of hepatic lipid droplet formation | inhibition, % at 5.2 µM | AML12 mouse hepatocytes, BODIPY lipid droplet imaging; droplets induced with 100 µM oleic acid | 870 tested, 65% active | AID 463183 | shares compounds with Lipid droplet;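 active = inhibition of lipid droplet metric at least 50%, with more than 300 cells in each of four replicates; inconclusive = wells under 300 cells, flagged as toxic or low count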
AML12 tox img – counter-screen for cytotoxicity in AML12 mouse hepatocytes; shares compounds with Lipid droplet; DAPI nuclear morphology cytotoxicity imaging; active compounds read high; cells fed 100 µM oleate overnight; z-score at 5 µM; 870 tested, 3% active; AID 463200; in the data active = z-score above about 6.3;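 also: compound exposure lasted overnight at 37 °C before fixation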
AML12 tox conf – AML12 hepatocyte cytotoxicity, confirmed; shares compounds with Lipid droplet; AML12 mouse hepatocyte viability, ATP luminescence; cells loaded with 100 µM oleic acid; cytotoxicity, % at 50 µM; 530 tested, under 10 active; AID 463219;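 active = cytotoxicity above 50% in each of four replicates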;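 also: compound exposure lasted overnight at 37 °C before the ATP read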
Numbers stand for hits; i = inactive; ? = inconclusive; nt = no result shown. Most compounds without a hit are left out; they make up all but 4.9% or so of the library.

SMILES	HSF1 inhib	CHT block	HSF1 activator	Lipid droplet	PHOSPHO1 inh	CHT allo act	Hep lipid conf	AML12 tox img	others
CC(=O)c1ccccn1	i	i	i	nt	nt	i	nt	nt
COc1cc(C2N3CC4(C)CN2CC(C)(C3)C4)ccc1O (configuration not stated)	i	i	i	92	i	i	i	i
CCOC(=O)c1cc(CC)sc1NC(=O)C1CC(=O)NN1Cc1ccccc1 (configuration not stated)	i	i	i	82.4	i	i	109.6	i	AML12 tox conf=i
Cc1cc(C=O)c(O)cc1O	i	i	i	51.2	i	i	i	i
CC(C)C(C)(C#N)NC(=O)CSc1nc2scc(-c3ccc(F)cc3)c2c(=O)n1Cc1ccccc1 (configuration not stated)	i	i	i	104.7	i	i	112.8	i
COc1cc(SC)ccc1C(=O)OC(C)C(=O)Nc1ccc(NC(C)=O)cc1 (configuration not stated)	i	i	i	59	i	i	87	i	AML12 tox conf=i
C=C1C(=O)O[C@H]2C[C@]3(C)C([C@@H](OC(=O)/C(C)=C/C)[C@H]12)[C@](C)(O)CC[C@H]3O (some centres not stated)	i	i	i	i	i	i	nt	nt
CCCCc1ccc(NC(=O)CSc2nc(=O)n(CCN3CCOCC3)c3c2CCC3)cc1	i	i	i	nt	nt	i	nt	nt
CCn1ncc(C2=NOC(C(=O)Nc3ccc4c(c3)OCO4)C2)c1C (configuration not stated)	i	i	i	i	i	i	nt	nt
CCC1CCCCN1C(=O)C(=O)c1cn(CC(=O)N(CC)CC)c2ccccc12 (configuration not stated)	i	i	i	i	i	i	nt	nt
CCCC(=O)Nc1ccc2c(c1)COC2=O	i	i	i	i	i	i	nt	nt
COc1ccccc1NC(=O)Cn1nc(-c2ccc3c(c2)OCCO3)ccc1=O	i	i	i	i	i	i	nt	nt
CCOc1cc(Br)cc(/C=N/NC(=O)c2cccnc2)c1O	i	i	i	nt	i	i	nt	nt
O=S(=O)(c1ccc(NC(=S)NCc2cccnc2)cc1)N1CCCCC1	i	i	i	i	i	i	nt	nt
CCOc1cc2c(cc1OCC)C(c1ccccc1OC)OC(=O)C2 (configuration not stated)	i	i	i	51.1	i	i	78.8	i	AML12 tox conf=i
COc1ccc(N(CCCN2C(=O)c3cccc4cccc(c34)C2=O)C(=O)c2cccnc2)cc1	i	i	i	i	i	i	nt	nt
COc1ccc(S(=O)(=O)NCCN2CCOCC2)cc1[N+](=O)[O-]	i	i	i	i	i	i	nt	nt
COc1cccc(N2C(=O)N(c3ccccc3Cl)C3CS(=O)(=O)CC32)c1 (configuration not stated)	i	i	i	i	i	i	nt	nt
O=C(NC1CCCC1)C1CCN(C(=O)c2ccccc2Cl)CC1	i	i	i	i	i	i	nt	nt
Cc1cc(=O)oc2cc(OCC(=O)NC3CCN(Cc4ccccc4)CC3)c(Cl)cc12	i	i	i	62.9	i	i	i	i
Brc1ccc(-c2csc3ncnc(-n4nnc5ccccc54)c23)cc1	i	i	i	i	i	i	nt	nt
C=CCn1c(=S)[nH]c2ccccc2c1=O	nt	i	nt	i	i	i	nt	nt
Cc1cc(-n2cnnn2)cc(C)c1S(=O)(=O)NCCOc1ccccc1	i	i	i	61.2	i	i	i	i
CC(C)c1cc(CNC(=O)c2ccc(OC3CCN(Cc4ccccn4)CC3)cc2)on1	i	i	i	i	i	i	nt	nt
CC(C)(C)c1cnnn1-c1ccc(/C=N/Nc2ccc([N+](=O)[O-])cc2)cc1	i	i	i	i	i	i	nt	nt
SMILES	HSF1 inhib	CHT block	HSF1 activator	Lipid droplet	PHOSPHO1 inh	CHT allo act	Hep lipid conf	AML12 tox img	others
CCCCOc1ccccc1C(=O)N(Cc1ccco1)C1CCS(=O)(=O)C1 (configuration not stated)	i	i	i	50.9	i	i	i	i	AML12 tox conf=i
Cc1cc(C)nc(/N=C(\N)Nc2ccc([N+](=O)[O-])cc2)n1	i	i	i	i	i	i	nt	nt
CCCCOc1ccc(NC(=O)Cn2c(=O)ccc3c(C)cc(C)nc32)cc1	i	i	i	66.3	i	i	91.3	i	AML12 tox conf=i
CC1(C)Cc2c(c(N3CCOCC3)nc3sc4c(N5CCOCC5)nnnc4c23)CS1	i	i	i	i	i	i	nt	nt
CCN1CCN(CCc2nc3cc(NC(=O)COc4ccc(Cl)cc4)ccc3n2C)CC1	i	i	i	i	i	i	nt	nt
CCOc1ccc(C2=Nc3ccc(Br)cc3C(c3ccc(N4CCOCC4)cc3)=NN2)cc1	i	i	58	62	i	i	i	i
CCCOC(=O)c1ccc(NC(=O)c2ccc(Br)o2)cc1	i	i	i	74	i	i	82	i	AML12 tox conf=i
CCOc1ccccc1CNCCNC(=O)c1nonc1N	i	i	i	i	i	i	nt	nt
CCOc1ccc2nc(NC(=O)CSc3nc4ccccc4c(=O)n3Cc3ccco3)sc2c1	i	i	i	57.3	i	i	105.7	i	AML12 tox conf=i
COCCn1cnc2c(c1=O)c1nc3ccccc3nc1n2/N=C/c1ccc(OC)c(OC)c1	i	i	i	53	i	i	i	i
COc1ccc(C2=NCCn3c2c2ccc(C(F)(F)F)cc2[n+]3[O-])cc1	i	i	i	nt	nt	i	nt	nt
CCNC(=S)N1CCc2cc(OC)c(OC)cc2C1COc1ccc(F)cc1 (configuration not stated)	i	i	i	60.2	i	i	96.9	i	AML12 tox conf=i
CCN1CCN(c2c(/C=C3\SC(=S)N(Cc4ccco4)C3=O)c(C)c(C#N)c(=O)n2C)CC1	i	i	i	64.9	i	i	i	i
CCC(=O)Nc1c2c(nn1-c1ccc(C)cc1)CS(=O)(=O)C2	i	i	i	57.0	i	i	i	i
CCCCOc1ccc(C(=O)Nc2cc(C)c(OCC(=O)N3CCOCC3)c(C)c2)cc1	i	i	i	93	i	i	96	i	AML12 tox conf=i
COc1ccccc1N1CCN(C(=O)COc2ccc(S(=O)(=O)NC(C)(C)C)cc2)CC1	i	i	i	64.1	i	i	85.3	i
